Test results published in ChEMBL document CHEMBL4145521, “Regioselective synthesis of 3,4-diaryl-5-unsubstituted isoxazoles, analogues of natural cytostatic combretastatin A4” (Eur J Med Chem, 2018).

Tests used:
Assay type in all cases: functional
Paracentrotus lividus [1] = assay: Antimitotic activity against Paracentrotus lividus embryo assessed as cleavage alteration measured at 2.5 hrs post fertilization by light microscopy
Procedure, shortened: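 Sea urchin eggs were fertilized with diluted sperm and cultured at room temperature in filtered seawater with paddle agitation (60 rpm), at up to 2000 embryos/mL. The effective threshold concentration causing cleavage alteration, death before hatching or full mitotic arrest was scored in duplicate.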

Paracentrotus lividus [2] = assay: Antimitotic activity against Paracentrotus lividus embryo assessed as embryo spinning after 15 mins to 20 hrs by light microscopy
Procedure, shortened: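 Free-swimming blastulae from the same culture were used just after hatching (8–10 h post-fertilization). They were kept in filtered seawater at room temperature and exposed to 2-fold decreasing concentrations. Spinning at the well bottom instead of forward swimming was monitored from 15 min to 20 h under light microscopy. The effective threshold concentration was recorded from duplicates.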

KM12 = assay: Cytotoxicity against human KM12 cells assessed as cell growth at 0.01 uM incubated for 48 hrs by sulforhodamine B assay relative to control; conditions: KM12, 48 h, read-out: Activity
SK-MEL-5 [3] = assay: Cytotoxicity against human SK-MEL-5 cells assessed as cell growth at 0.01 uM incubated for 48 hrs by sulforhodamine B assay relative to control; conditions: SK-MEL-5, 48 h, read-out: Activity
OVCAR-4 = assay: Cytotoxicity against human OVCAR4 cells assessed as cell growth at 0.01 uM incubated for 48 hrs by sulforhodamine B assay relative to control; conditions: OVCAR-4, 48 h, read-out: Activity
MOLT-4 = assay: Cytotoxicity against human MOLT4 cells assessed as cell growth at 0.1 uM incubated for 48 hrs by sulforhodamine B assay relative to control; conditions: MOLT-4, 48 h, read-out: Activity
SR [4] = assay: Cytotoxicity against human SR cells assessed as cell growth at 0.1 uM incubated for 48 hrs by sulforhodamine B assay relative to control; conditions: read-out: Activity
COLO 205 = assay: Cytotoxicity against human COLO205 cells assessed as cell growth at 0.1 uM incubated for 48 hrs by sulforhodamine B assay relative to control; conditions: COLO 205, 48 h, read-out: Activity
SW-620 = assay: Cytotoxicity against human SW620 cells assessed as cell growth at 0.1 uM incubated for 48 hrs by sulforhodamine B assay relative to control; conditions: SW-620, 48 h, read-out: Activity
SNB-19 = assay: Cytotoxicity against human SNB19 cells assessed as cell growth at 0.1 uM incubated for 48 hrs by sulforhodamine B assay relative to control; conditions: SNB-19, 48 h, read-out: Activity
SK-MEL-5 [5] = assay: Cytotoxicity against human SK-MEL-5 cells assessed as cell growth at 0.1 uM incubated for 48 hrs by sulforhodamine B assay relative to control; conditions: SK-MEL-5, 48 h, read-out: Activity
ACHN [6] = assay: Cytotoxicity against human ACHN cells assessed as cell growth at 0.1 uM incubated for 48 hrs by sulforhodamine B assay relative to control; conditions: read-out: Activity
RXF 393 [7] = assay: Cytotoxicity against human RXF393 cells assessed as cell growth at 0.1 uM incubated for 48 hrs by sulforhodamine B assay relative to control; conditions: RXF 393, 48 h, read-out: Activity
CCRF-CEM = assay: Cytotoxicity against human CCRF-CEM cells assessed as cell growth at 10 uM incubated for 48 hrs by sulforhodamine B assay relative to control; conditions: read-out: Activity
HL-60(TB) = assay: Cytotoxicity against human HL-60(TB) cells assessed as cell growth at 10 uM incubated for 48 hrs by sulforhodamine B assay relative to control; conditions: HL-60, 48 h, read-out: Activity
SR [8] = assay: Cytotoxicity against human SR cells assessed as cell growth at 10 uM incubated for 48 hrs by sulforhodamine B assay relative to control; conditions: read-out: Activity
NCI-H460 = assay: Cytotoxicity against human NCI-H460 cells assessed as cell growth at 10 uM incubated for 48 hrs by sulforhodamine B assay relative to control; conditions: NCI-H460, 48 h, read-out: Activity
HCC 2998 = assay: Cytotoxicity against human HCC2998 cells assessed as cell growth at 10 uM incubated for 48 hrs by sulforhodamine B assay relative to control; conditions: HCC 2998, 48 h, read-out: Activity
HCT-15 = assay: Cytotoxicity against human HCT15 cells assessed as cell growth at 10 uM incubated for 48 hrs by sulforhodamine B assay relative to control; conditions: HCT-15, 48 h, read-out: Activity
OVCAR-3 = assay: Cytotoxicity against human OVCAR3 cells assessed as cell growth at 10 uM incubated for 48 hrs by sulforhodamine B assay relative to control; conditions: OVCAR-3, 48 h, read-out: Activity
TK-10 = assay: Cytotoxicity against human TK10 cells assessed as cell growth at 10 uM incubated for 48 hrs by sulforhodamine B assay relative to control; conditions: TK-10, 48 h, read-out: Activity
K562 = assay: Cytotoxicity against human K562 cells assessed as cell growth at 100 uM incubated for 48 hrs by sulforhodamine B assay relative to control; conditions: K562, 48 h, read-out: Activity
NCI-H322M = assay: Cytotoxicity against human NCI-H322M cells assessed as cell growth at 100 uM incubated for 48 hrs by sulforhodamine B assay relative to control; conditions: read-out: Activity
SF-295 = assay: Cytotoxicity against human SF295 cells assessed as cell growth at 100 uM incubated for 48 hrs by sulforhodamine B assay relative to control; conditions: SF-295, 48 h, read-out: Activity
SK-MEL-5 [9] = assay: Cytotoxicity against human SK-MEL-5 cells assessed as cell growth at 100 uM incubated for 48 hrs by sulforhodamine B assay relative to control; conditions: SK-MEL-5, 48 h, read-out: Activity
UACC-62 = assay: Cytotoxicity against human UACC62 cells assessed as cell growth at 100 uM incubated for 48 hrs by sulforhodamine B assay relative to control; conditions: UACC-62, 48 h, read-out: Activity
RXF 393 [10] = assay: Cytotoxicity against human RXF393 cells assessed as cell growth at 100 uM incubated for 48 hrs by sulforhodamine B assay relative to control; conditions: RXF 393, 48 h, read-out: Activity
SN12C = assay: Cytotoxicity against human SN12C cells assessed as cell growth at 100 uM incubated for 48 hrs by sulforhodamine B assay relative to control; conditions: read-out: Activity
HOP-62 = assay: Cytotoxicity against human HOP62 cells incubated for 48 hrs by sulforhodamine B assay; conditions: HOP-62, 48 h
MDA-MB-435 = assay: Cytotoxicity against human MDA-MB-435 cells incubated for 48 hrs by sulforhodamine B assay; conditions: MDA-MB-435, 48 h
ACHN [11] = assay: Cytotoxicity against human ACHN cells incubated for 48 hrs by sulforhodamine B assay

COc1ccc(-c2nocc2-c2cc(OC)c(OC)c(OC)c2)cc1
EC (Paracentrotus lividus [1]): 0.01 µM
EC (Paracentrotus lividus [2]): 1 µM
growth at 0.01 µM (KM12): 92%
growth at 0.01 µM (SK-MEL-5 [3]): 100%
growth at 0.01 µM (OVCAR-4): 86%
growth at 0.1 µM (MOLT-4): 85%
growth at 0.1 µM (SR [4]): 42%
growth at 0.1 µM (COLO 205): 37%
growth at 0.1 µM (SW-620): 32%
growth at 0.1 µM (SNB-19): 69%
growth at 0.1 µM (SK-MEL-5 [5]): 41%
growth at 0.1 µM (ACHN [6]): 62%
growth at 0.1 µM (RXF 393 [7]): 86%
growth at 10 µM (CCRF-CEM): 24%
growth at 10 µM (HL-60(TB)): -8%
growth at 10 µM (SR [8]): 22%
growth at 10 µM (NCI-H460): 4%
growth at 10 µM (HCC 2998): 25%
growth at 10 µM (HCT-15): 11%
growth at 10 µM (OVCAR-3): -9%
growth at 10 µM (TK-10): 18%
growth at 100 µM (K562): 4%
growth at 100 µM (NCI-H322M): 18%
growth at 100 µM (SF-295): -35%
growth at 100 µM (SK-MEL-5 [9]): -99%
growth at 100 µM (UACC-62): -38%
growth at 100 µM (RXF 393 [10]): -2%
growth at 100 µM (SN12C): -1%
GI50 (HOP-62; read-out: GI50): 259 nM
LC50 (HOP-62; read-out: LC50): > 100000 nM
TGI (HOP-62; read-out: TGI): > 100000 nM
GI50 (HOP-62; read-out: pGI50 (converted)): 257 nM
LC50 (HOP-62; read-out: pLC50 (converted)): > 100000 nM
TGI (HOP-62; read-out: pTGI): > 100000 nM
GI50 (MDA-MB-435; read-out: GI50): 23.9 nM
CC50 (MDA-MB-435; read-out: LC50 (the source's name)): > 100000 nM
TGI (MDA-MB-435; read-out: TGI): 130 nM
GI50 (MDA-MB-435; read-out: pGI50 (converted)): 24 nM
CC50 (MDA-MB-435; read-out: pLC50 (the source's name) (converted)): > 100000 nM
TGI (MDA-MB-435; read-out: pTGI (converted)): 129 nM
GI50 (ACHN [11]; read-out: GI50): 1190 nM
LC50 (concentration killing 50% of cells) (ACHN [11]; read-out: LC50): > 100000 nM
TGI (ACHN [11]; read-out: TGI): 49400 nM
GI50 (ACHN [11]; read-out: pGI50 (converted)): 1200 nM
LC50 (concentration killing 50% of cells) (ACHN [11]; read-out: pLC50 (converted)): > 100000 nM
TGI (ACHN [11]; read-out: pTGI (converted)): 49000 nM
